Source: ChEMBL document CHEMBL4513216, “Probing the Open Global Health Chemical Diversity Library for Multistage-Active Starting Points for Next-Generation Antimalarials” (ACS Infect Dis, 2020)

test: Toxicity liver stage against HepG2, at 10uM; assay type: cell-based; parameters: test concentration 10 uM, cell line HepG2-A16-CD81EGFP; conditions: human, HepG2-A16-CD81EGFP cells; read-out: INHIBITION
Procedure, shortened: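 Uninfected HepG2-A16-CD81EGFP cells, 3 × 10^3 per well, 1536-well, plated on prespotted compound at 10 μM final, parasite-free screening media added to match infected plates; puromycin 10 μM positive, DMSO 0.5% negative; run in parallel with 48 h PbLuc assay at 37 °C, 5% CO2; viability by CellTiter-Glo luminescence, normalized to controls.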

Structure (SMILES)	cytotoxicity at 10 µM [%]
CCS(=O)(=O)CC(=O)NC(c1ccccc1)C1CCCC1 (configuration not stated)	-137
Cn1cnnc1-c1ccnc(NCc2ccc(Br)cc2)c1	2.87
O=C(c1cccnc1O)N(Cc1cccs1)CC1CCCO1 (configuration not stated)	-11.5
O=C([C@H]1C[C@H]2OCC[C@H]2N(CC2CC2)C1)N1CCCC1	-0.542
CCCn1c(C)c(CC(=O)N(C)CCO)c2c1CC(C)(C)CC2=O	-3.64
CCc1cnc(CNc2ccc(C(=O)NCc3ccco3)cc2C)o1	-0.375
CCc1nc(C)cc(N2CCCC(C(=O)c3ccc(OC)cc3C)C2)n1 (configuration not stated)	9.99
N#Cc1ccc(C(=O)N2CCCC3(C=Cc4ccccc4O3)CC2)cn1 (configuration not stated)	11.8
Cc1cc(NC(=O)Cc2ccccc2O)c[nH]c1=O	-2.38
O=C1COC2(COCCN(c3cnccn3)C2)CN1c1cccc(F)c1 (configuration not stated)	-104
CC(=O)NCCCC(=O)NC(C)c1nnc2n1CCC2 (configuration not stated)	-10.3
Cc1nc(CCNC(Cc2ccncc2)C(F)(F)F)cs1 (configuration not stated)	-1.48
Cn1nc2c(cc1=O)CN(CC(=O)Nc1nccs1)CC2	7.07
Cc1ccc(C(=O)N2CCn3c(COCC4CC4)cnc3C2C)nc1 (configuration not stated)	3.58
CNC(=O)C1Cc2ccccc2CN1C(=O)CC(C)C (configuration not stated)	-150
c1ccc(Sc2ccc3c(c2)OCO3)c(CNC2=NCCN2)c1	17.6
CCNc1ncc(C(=O)N(C)Cc2nc3cc(Cl)ccc3[nH]2)cn1	-44.3
COc1cc(N2C[C@@H](C)[C@](O)(C3CC3)C2)nc(N)n1	0.929
CCOc1ccc(CN2CC[C@@H]3CC[C@H](C2)N3)cc1CO	5.99
Cc1ncsc1CCN(C)C(=O)CN1C(=O)OC[C@@H]1c1ccccc1	-51.2
CC(C)(C)n1ncc(NCC(O)c2ccc(F)c(F)c2)c(Cl)c1=O (configuration not stated)	54.1
CN(C)CC(=O)N1CCO[C@@H]2CC(COCc3ccncc3)C[C@H]21 (some centres not stated)	-108
CN(C(=O)Cn1nc(-c2cccs2)ccc1=O)C1CCS(=O)(=O)C1 (configuration not stated)	7.36

Structure (SMILES)	cytotoxicity at 10 µM [%]
CC(CNC(=O)c1ccco1)N1CCc2sccc2C1 (configuration not stated)	0.107
COc1c(CNCc2cccc(CN(C)C)c2)c(C)nn1C	-9.95
Cc1ccc(N2CCCC(NCc3sccc3C)C2)nn1 (configuration not stated)	-3.8
CCN1CCN(C(=O)c2csnn2)c2ccccc21	-1.46
COc1ccc(NC(=O)N2CCC(c3noc(C)n3)CC2)cc1C	17.2
Cc1cc(NC(=O)c2ccc(Br)cc2F)n(C)n1	3.42
c1cnc2[nH]c(C3CCCC3)c(CN3CCCCC3)c2c1	-26.9
O=C(CCc1nc(Cl)n[nH]1)N[C@H]1CC[C@H]1NC1Cc2ccccc2C1	-1.74
O=C(O)COc1ccccc1CN1CCCC1c1ccncn1 (configuration not stated)	-29.2
COc1nn(C)cc1C(=O)NCC1(O)CCOCC1	-14.7
CC(=O)Nc1ccc(-c2ccccc2CCN)cc1	3.61
Cn1cc(C[C@H]2[C@H](O)CCN2C(=O)C2CCOCC2)cn1	13
CCN(CC)C(=O)CSc1nc2nc(C)ccc2o1	5.73
O=C(c1cccnc1)N1CCCC1c1cc[nH]n1 (configuration not stated)	-26.5
Cc1nc(C)n(CC2CCCCN2CCS(C)(=O)=O)n1 (configuration not stated)	-10.9
Cc1noc(C)c1CN1Cc2nccn2CC(CN2CCOCC2)C1 (configuration not stated)	-82
CCc1noc(CN2CCN(C(=O)OC(C)(C)C)C(C)C2)n1 (configuration not stated)	2.53
CCCS(=O)(=O)N1CCC2(CCC(=O)N(CCc3ccccc3)C2)CC1	6.84
O=C(C1=CCCC1)N1C[C@@H]2COC[C@]2(COc2cccnc2)C1	-5.38
CC(C)NC(=O)Cn1cc(-c2ccccc2)ncc1=O	-9.87
Cc1nc(S(=O)(=O)N2CCSC3(CCCCC3)C2)cn1C	-9.2
CC(C)c1nnc2n1CCN(C(=O)c1ccc3cc[nH]c3c1)C2	4.02
O=C(Cn1c(=O)oc2ccccc21)N1Cc2cncnc2C1	-0.0603

Structure (SMILES)	cytotoxicity at 10 µM [%]
CN(C)S(=O)(=O)N1CCN(C(=O)c2ccc3ccn(C)c3c2)CC1	-7.56
Cc1nccc(CNC(=O)NCCC(=O)N2CCCc3ccccc32)n1	-0.457
CC1c2ncc(COCC3CC3)n2CCN1C(=O)c1ccn(C)n1 (configuration not stated)	0.993
CCOC(=O)c1ccccc1NC(=O)CN(C)Cc1ccccc1Cl	-5.65
O=C(C1CCC1)N1CCc2[nH]cnc2C12CCN(C1CCOCC1)CC2	-2.4
CCN1CCC(CNC(=O)C2(c3cccc(C)c3)CC2)C1 (configuration not stated)	1.42
COc1ccc([C@@H]2CN(Cc3ccncc3)C[C@H]2c2cc[nH]n2)cc1	-4.96
COCCCNC(=O)c1ccccc1S(C)(=O)=O	-2.83
O=C(CNC(=O)c1ccoc1)NCCOc1ccc2c(c1)CCC2	-7.98
Cc1c(C(=O)NCC(C)C)nnn1-c1cccc2c1CCN(CCO)C2	8.09
CN(C(=O)Cc1cccs1)C1CCN(c2ccccn2)CC1	-3.54
CC(Oc1ccccc1C(F)(F)F)C(=O)NCC(N)=O (configuration not stated)	-8.38
CCC(CC)C(=O)N1CCN(Cc2nc3ccccc3c(=O)[nH]2)CC1	-17.6
COCC1CCN(C(=O)c2cccc(S(=O)(=O)NCC3(C)COC3)c2)C1 (configuration not stated)	3.82
Cc1cc(C(C)NC(=O)c2c[nH]c(=O)c(Cl)c2)c(C)o1 (configuration not stated)	12.5
CC(=O)NCCc1ccc(S(=O)(=O)Nc2cc(F)ccc2C)s1	-13.6
Cc1ccc(C(=O)N2Cc3c(CN(C)C)nn(C)c3C2)cc1C	1.77
CCOCc1ncn2c1CN(S(=O)(=O)c1cccc(C)c1)CC2	-1.33
CCn1nccc1CN(C)c1nc(N)nc2c1nc(C)n2C	-4.83
CC(C)NC(=O)Cn1cc(-c2ccccc2)cn1	-0.577
O=C(NC1CCN(C2CC2)CC1)NC1CCOc2ccc(Br)cc21 (configuration not stated)	-3.43
COc1ccccc1CNc1ccc2nncn2n1	10.4
CCC(C)NC(=O)c1ccc(CNC(=O)COC)cc1 (configuration not stated)	10.7

Structure (SMILES)	cytotoxicity at 10 µM [%]
COC(=O)C1CN(Cc2ccc(-c3ccncc3)cc2F)C[C@@H](C)O1 (some centres not stated)	1.63
COc1ccc(CN2C[C@@H]3CCCO[C@@H]3[C@H](NS(C)(=O)=O)C2)cc1	-2.83
CCOc1ccc(CN2C(=O)CC(CC)(CC)C2=O)nc1	5.73
C[C@H](O)CNc1cc(-c2ccccc2)ncn1	-11.2
Cc1nc(-c2ccc(F)cc2)cc(C2CCNCC2)n1	8.1
COc1cc(C(=O)N2CCCC(n3cncn3)C2)ccc1C (configuration not stated)	-3.86
COCCCN1C(=O)CC[C@H]2CN(c3cc(C(N)=O)ccn3)CC[C@H]21	4.12
Cc1nc(CN2CCC23CCN(C(=O)c2ccco2)CC3)cs1	-98.9
O=C1CCC(c2nc(C3CCN(C(=O)Cc4cccs4)CC3)no2)N1 (configuration not stated)	-2.83
NC(=O)C1(c2cnccn2)CCCN1Cc1ccc(F)c(F)c1 (configuration not stated)	-14
O=C(NCC1(O)CCOC1)NCC1(c2ccccc2Cl)CC1 (configuration not stated)	-45.7
CC(C)c1ccc2c(c1)CCCN2C(=O)CN(C)S(C)(=O)=O	3.78
Cc1ccc2cc(C(=O)N3CCS(=O)(=O)CC3)[nH]c2c1	-56.3
Cc1cnn(Cc2cc(F)ccc2F)c1NC(=O)NC1CC1	16.9
CN(Cc1ccc2c(c1)OCO2)C(=O)c1ccc(C2CCCO2)s1 (configuration not stated)	5.6
Cc1nc(C(=O)N2CCC(c3nccn3Cc3ccncc3)CC2)cs1	-2.85
O=C(NC1CC1)c1cc2c(nc1O)CC(c1cccs1)CC2=O (configuration not stated)	86.1
c1cnc(Nc2ccc(C3CCCCN3)cn2)cn1 (configuration not stated)	1.24
CCC(O)CN1CCN(C(=O)CN(C)c2ccc(Cl)cn2)CC1 (configuration not stated)	0.684
CC(C)(CC(=O)N(CC(N)=O)C1CCCC1)c1ccccc1	-4.95
Cc1cncc(C(=O)N2CCC3(CCCN(c4nncs4)C3)C2)c1 (configuration not stated)	-99.4
COc1ccc(F)cc1NC(=O)NCC1(CN2CCOCC2)CC1	3.18
Cc1nn(C)cc1NC(=O)CN1CCN(C2CCCC2)C(=O)C1	6.89

Structure (SMILES)	cytotoxicity at 10 µM [%]
COc1ccc(C(=O)NC(CC(=O)O)c2cccs2)c(OC)c1 (configuration not stated)	-0.463
CC(C)N(C)S(=O)(=O)N1CCN(Cc2ccco2)CC1	-0.796
CCn1cc(CNC(=O)c2nn(CC)cc2Br)cn1	47.1
O=C(C1=CCCCC1)N1CCO[C@H]2[C@H](Oc3ccccn3)CC[C@@H]21	5.08
O=C1NCCCCC1NC(=O)C1(c2cccc(C(F)(F)F)c2)CC1 (configuration not stated)	-5.67
O=C(NC1CCN(Cn2nc(-c3ccccc3)oc2=O)CC1)C1CC1	8.19
Cn1cc(C(=O)NC2CCCC2)c(-c2cccnc2)n1	10.3
COCCN1CC2(CCCN(Cc3cc(=O)c(OC)co3)C2)CCC1=O (configuration not stated)	-40
Cc1cc(-n2c(C)cn(CN(C)Cc3ccccc3)c2=O)no1	10.3
CN(Cc1nnn(CC2CCC2)n1)C(=O)c1ccccc1	-6.06
CCn1c(CC2CCN(S(=O)(=O)N3CCCCC3)CC2)nn(C)c1=O	1.58
COC(=O)CC(NC(=O)c1ccc(OC)cc1OC)c1cccs1 (configuration not stated)	-0.554
CCn1cc(NC(=O)NCCN2CCCc3ccccc32)cn1	2.96
CCc1nc(CNC(C)(CO)C2CCCCC2)no1 (configuration not stated)	-13.1
Cc1cc(C)c(CNC(=O)N2CCC(N3CCCCC3)CC2)c(=O)[nH]1	7.53
Cc1nc(C)n(CC2CN(S(C)(=O)=O)Cc3nccn3C2)n1 (configuration not stated)	-140
c1ccc(-c2ncc(CNC3CCc4ncnn4C3)cn2)cc1 (configuration not stated)	-0.722
CCCN1CCN(C(=O)c2scnc2C)CC1	-0.73
N#CCC(=O)NCc1nnc2n1CCN(Cc1ccco1)C2	-139
c1coc(CN2C[C@@H]3CN(Cc4ccoc4)CCO[C@@H]3C2)c1	-3.87
